Measurements of several laboratories.
Lines come from different studies, so protocols differ.
Target: Protein kinase C zeta type (PRKCZ, Homo sapiens, UniProt Q05513)
One construct used (Q05513 1-592): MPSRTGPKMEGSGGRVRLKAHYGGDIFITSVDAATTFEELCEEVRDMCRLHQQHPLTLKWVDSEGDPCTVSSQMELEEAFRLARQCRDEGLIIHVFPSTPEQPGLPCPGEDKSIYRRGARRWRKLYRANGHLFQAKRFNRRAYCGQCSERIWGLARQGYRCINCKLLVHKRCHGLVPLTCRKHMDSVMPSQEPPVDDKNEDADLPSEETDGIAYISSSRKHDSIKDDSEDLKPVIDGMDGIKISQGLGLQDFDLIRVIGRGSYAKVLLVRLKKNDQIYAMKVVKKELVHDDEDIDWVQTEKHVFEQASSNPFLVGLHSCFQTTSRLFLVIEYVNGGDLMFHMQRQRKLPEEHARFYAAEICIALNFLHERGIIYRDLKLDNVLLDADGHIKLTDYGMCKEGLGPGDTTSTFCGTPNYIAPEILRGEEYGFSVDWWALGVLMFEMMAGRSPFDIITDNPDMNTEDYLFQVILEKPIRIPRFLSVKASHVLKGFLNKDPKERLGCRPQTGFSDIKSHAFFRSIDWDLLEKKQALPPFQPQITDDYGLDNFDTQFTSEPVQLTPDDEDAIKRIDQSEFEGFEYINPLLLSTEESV

Structure (SMILES) | read-out | mode | method | concentration | endpoint | result
COc1cc(Cl)c(C(=O)N[C@@H](CN[C@H]2CC[C@@H](N)CC2)Cc2ccc(C#N)cc2)cc1-c1ccc(CN[C@H](C)c2ccc(C)cc2)o1 | enzyme activity | inhibitor |  | 1 µM | remaining activity | 91%
CCCCNc1ncc2c(-c3ccc(F)cc3)nn(C[C@H]3CC[C@H](N)CC3)c2n1 | target engagement in cells | inhibitor | chemoproteomics | 20 mM | inhibition | -19.6%
Cn1c2c(c3ccc(Cl)c(Cl)c31)C(C#N)C1(CCOCC1)NC2=O (stereo not drawn) | thermal stability |  | DSF | 10 µM | ΔTm | -0.2 °C
CCCOc1ccc(OC)c(F)c1C(=O)c1ccc(C(=O)N[C@@H]2CNC[C@H]2NC(=O)c2ccc3[nH]ncc3c2)cc1 | enzyme activity | inhibitor |  | 10 µM | remaining activity | 60%
CC(C)(C)c1nc(-c2cccc(NS(=O)(=O)c3c(F)cccc3F)c2F)c(-c2ccnc(N)n2)s1 | enzyme activity | inhibitor | radiometric | 1 µM | remaining activity | 109%
C[C@@H](N)[C@H]1CC[C@H](C(=O)Nc2ccncc2)CC1 | enzyme activity | inhibitor | TR-FRET | 10 µM | inhibition | 7.4%
Cc1ccc(Nc2nccc(N(C)c3ccc4c(C)n(C)nc4c3)n2)cc1S(N)(=O)=O | enzyme activity | inhibitor |  | 10 µM | inhibition | -2%
CC(C)(C)C(=O)c1sc(NC2CCCCC2)nc1N | enzyme activity | inhibitor |  | 10 µM | remaining activity | 104%
CC(C)c1ccc(NC(=O)c2cccs2)c(-c2nc3ccccc3[nH]c2=O)c1 | enzyme activity | inhibitor |  | 1 µM | activity vs control | 97%
Cn1c2c(Cl)c(Cl)ccc2c2cc(N)[nH]c(=O)c21 | thermal stability |  | DSF | 10 µM | ΔTm | 0.1 °C
Cc1ccc(-n2nc(C(C)(C)C)cc2NC(=O)Nc2ccc(OCCN3CCOCC3)c3ccccc23)cc1 | enzyme activity | inhibitor |  | 10 µM | inhibition | -3%
O=C1NC(=O)c2cc(Nc3ccc(F)cc3)c(Nc3ccc(F)cc3)cc21 | cell-free assay |  |  | 0.5 µM | remaining signal | 100%
FC(F)c1nc2ccccc2n1-c1nc(N2CCOCC2)nc(N2CCOCC2)n1 | enzyme activity | inhibitor |  | 10 µM | remaining activity | 87%
Cn1c2c(c3ccc(Cl)c(Cl)c31)C(C#N)C1(CCNCC1)NC2=O (racemic) | thermal stability |  | DSF | 10 µM | ΔTm | 0.9 °C
O=C(Nc1cnn(-c2csc(C(=O)NC3COC3)c2)c1)Nc1ccccc1Cl | enzyme activity | inhibitor |  | 5 µM | remaining activity | 105%
COc1cc2ncnc(Nc3ccc(Oc4ccccc4)cc3C)c2cc1OC | enzyme activity | inhibitor |  | 1 µM | inhibition | 3%
Cc1cnc(NC2CCOCC2)nc1-n1cnc(C(=O)NC(CN)c2cc(F)cc(Cl)c2)c1 (stereo not drawn) | enzyme activity | inhibitor | radiometric | 1 µM | remaining activity | 106%
COc1cc(-c2cc(-c3ccc(N4CCNCC4)cc3)cnc2C)cc(OC)c1OC | enzyme activity | inhibitor |  | 0.1 µM | inhibition | 5%
